Screening data deposited in PubChem BioAssay by Broad Institute.
C-LANA FP: KSHV C-LANA DNA binding inhibition; inhibition, % at 9 µM; AID 504423; 0.078% of 340,000 active; MBP-C-LANA/FAM-LBS DNA binding, fluorescence polarization;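 active means highest replicate inhibition at or above 60% at 9 µM, even if other replicates fall short; inactive means all replicates below 60% inhibition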;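 further: 0% = neutral control wells and 100% = 4 µM acridine orange control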
Keap1 Nrf2 FP: inhibitors of human Keap1-Nrf2 protein-protein interaction. Q14145. Keap1 Kelch-Nrf2 peptide fluorescence polarization, 1536-well. inhibition, % at 9.4 µM. 0.15% of 340,000 active; in the data active means inhibition above about 12%;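 further: human Keap1 Kelch domain with fluorescein labeled Nrf2 9mer peptide probe; 0% = neutral control wells and 100% = peptide positive control; higher means more block of Keap1 binding to Nrf2 peptide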
Target sequence (Q14145 whole entry, looked up, the tested form may be a part): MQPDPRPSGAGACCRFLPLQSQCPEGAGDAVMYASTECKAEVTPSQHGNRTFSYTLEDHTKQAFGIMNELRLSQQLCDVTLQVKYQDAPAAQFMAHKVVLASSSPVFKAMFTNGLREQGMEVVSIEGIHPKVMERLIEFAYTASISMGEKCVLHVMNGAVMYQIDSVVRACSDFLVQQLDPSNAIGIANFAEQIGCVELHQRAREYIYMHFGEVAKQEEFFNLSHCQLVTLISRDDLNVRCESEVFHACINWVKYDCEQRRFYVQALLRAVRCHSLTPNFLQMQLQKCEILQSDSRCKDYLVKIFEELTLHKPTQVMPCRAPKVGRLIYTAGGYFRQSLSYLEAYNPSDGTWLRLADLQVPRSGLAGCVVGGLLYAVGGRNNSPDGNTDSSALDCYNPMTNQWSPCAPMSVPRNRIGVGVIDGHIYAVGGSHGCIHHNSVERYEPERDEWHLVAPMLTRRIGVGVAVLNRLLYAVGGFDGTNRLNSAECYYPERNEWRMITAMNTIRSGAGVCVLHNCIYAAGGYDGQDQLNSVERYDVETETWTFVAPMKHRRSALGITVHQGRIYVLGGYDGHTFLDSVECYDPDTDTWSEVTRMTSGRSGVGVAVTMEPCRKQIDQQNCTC
CAL PDZ FP-1: human CAL PDZ-peptide interaction inhibition; inhibition, % at 20 µM; purified CAL PDZ, TMR-peptide fluorescence polarization, 1 h; 0.02% of 330,000 active; Q9HD26;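 active means highest replicate inhibition of at least 40%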;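 further: plate controls were DMSO neutral control wells for no effect and unlabeled competitor peptide control wells for full effect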
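System: purified tagged CAL PDZ domain construct (CerCALP). Schedule: 1 h incubation at room temperature before polarization reading. Medium: 25 mM sodium phosphate pH 7.4, 150 mM NaCl, TCEP, IgG, Thesit. Read-out: percent inhibition from loss of millipolarization. Measured by: FP readout, S and P plane fluorescence. Probe or stimulus: fluorescent TMR peptide probe.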
CAL PDZ FP-2: blocks peptide binding to the human CAL PDZ domain; Q9HD26; purified CAL PDZ, TMR-peptide fluorescence polarization, 1 h; inhibition, % at 24.9 µM; 0.92% of 300,000 active; AID 602252;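 active means mean inhibition of at least 30% with at least half of replicates also reaching 30%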;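 further: 0% = DMSO neutral control and 100% = excess unlabeled competitor peptide PRC23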
miR122 inh: miR-122 inhibition in Huh7 cells | 0.3% of 340,000 active | activation (reporter increase), % at 12.5 µM | Huh7 miR-122 Renilla luciferase sensor, 48 h; neutral wells = 0, positive control = 100;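 active means mean replicate activation score at least 90 and every replicate individually at or above 90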;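 further: higher luciferase means less miR-122 activity so hits act as miR-122 inhibitors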
Active calls of the source: *; nt = not tested or not shown; + = active, no number; [ ] = another dose, or the depositor's remark. An excerpt weighted towards active compounds, which were near 1.1% of everything screened.

SMILES	C-LANA FP	Keap1 Nrf2 FP	CAL PDZ FP-1	CAL PDZ FP-2	miR122 inh
C[C@@H]1CN([C@@H](C)CO)C(=O)c2cc(NC(=O)Nc3ccc4c(c3)OCO4)ccc2O[C@H]1CN(C)Cc1ccc(Cl)c(Cl)c1	nt	nt	nt	nt	-6[16.7 µM]
COc1ccccc1NS(=O)(=O)c1cc(NC(=O)COc2ccccc2)ccc1N1CCOCC1	-1	-2	-2	-2	nt
CN1c2ccc(C#Cc3cccnc3)cc2[C@H]2[C@H](CCN2C(=O)c2cccnc2)[C@@H]1CO	nt	nt	nt	nt	-1[16.7 µM]
CCCCC(NS(=O)(=O)c1ccc(OC)cc1)C(=O)O (configuration not stated)	0	4	3	49*	-5
C=CCOc1ccc(Br)cc1CNCCO	1	3	-1	98*	nt
O=C(C1=C(O)C(=O)N(CC2CCCO2)C1c1ccccc1)c1ccco1 (configuration not stated)	0	-6	-1	-3	-2
O=C(O)CSc1nnc(-c2cccc(S(=O)(=O)N3CCCCC3)c2)o1	0	-1	0	nt	nt
Cc1ccccc1NC(=O)C1CCN(C2=NS(=O)(=O)c3ccccc32)CC1	61*	1	0	-5	-3
O=C(CSC1=NNC(c2ccccn2)S1)Nc1ccccc1 (configuration not stated)	0	-4	-2	nt	2
CNC(=O)c1c(C)nc(SCC(=O)NCc2ccc(OC)cc2)c(C#N)c1-c1ccco1	0	-1	0	55*	-7
COc1ccc(NC(=O)N(C)C[C@H]2OCCCC[C@H](C)Oc3ccc(NS(=O)(=O)c4ccc(C)cc4)cc3C(=O)N([C@@H](C)CO)C[C@@H]2C)cc1	nt	nt	nt	nt	-3[16.7 µM]
Clc1cccc(Cl)c1CSc1nnc(CN2CCOCC2)n1-c1ccccc1	0	-1	-1	-3	126*
CO[C@H]1CN(C)C(=O)c2cc(NC(=O)C3CCCC3)ccc2OC[C@H](C)NC[C@H]1C	nt	nt	nt	nt	-2[16.7 µM]
O=C(C[C@@H]1CC[C@H](NC(=O)c2cnccn2)[C@H](CO)O1)NCc1ccccc1F	nt	nt	nt	nt	-6[16.7 µM]
Cc1ccc(N2C(=O)c3ccccc3C2=O)cc1	-9	-5	-1	-4	5
Cc1nn(C)c(Oc2ccccc2)c1CCNS(=O)(=O)c1ccc(Cl)cc1	0	6	-3	-4	70
COc1ccc(N)c2c1C(=O)c1ccccc1C2=O	-3	2	-1	nt	1
C[C@H](CO)N1C[C@H](C)[C@@H](CN(C)Cc2ccc(C(=O)O)cc2)OCCCC[C@H](C)Oc2ccc(NS(=O)(=O)c3cccs3)cc2C1=O	nt	nt	nt	nt	-4[16.7 µM]
Cn1c(=O)n(C)c2cc3[nH]cnc3cc21	1	-4	-1	42*	-2
COC(=O)c1ccc(OCC(O)CN2CCc3cc(OC)c(OC)cc3C2c2ccccc2)cc1 (configuration not stated)	-2	-1	0	76*	-2
COCC(=O)N(C)C[C@H]1Oc2cc(-c3ccncc3)ccc2S(=O)(=O)N([C@@H](C)CO)C[C@@H]1C	nt	nt	nt	nt	0[16.7 µM]
Cc1nn2c3ccccc3nc2c2ccccc12	-1	-2	43*	nt	-10
O=C(OCC(=O)N1CCOCC1)c1ccc(O)cc1	-1	1	0	126*	-5
C[C@@H](NC(=O)C[C@@H]1CC[C@H]2[C@@H](COC[C@H](O)CN2C(=O)Nc2ccccc2)O1)c1ccccc1	nt	nt	nt	nt	3[16.7 µM]
CN(C)/N=C/C=C1\CC/C(=C\c2ccc(Br)cc2)C1=O	0	-10	-1	49*	3
SMILES	C-LANA FP	Keap1 Nrf2 FP	CAL PDZ FP-1	CAL PDZ FP-2	miR122 inh
CCCCn1c(O)c(N=Nc2ccccc2O)c2ccccc21	0	-8	0	37*	5
O=C1c2ccccc2C(=O)c2c(O)c(O)cc(O)c21	11	7	1	3	-10
COc1cc(NC(=O)c2ccco2)c(OC)cc1NC(=O)c1cc(OC)c(OC)c(OC)c1	0	4	0	97*	-22
CCCNC(=O)c1ccccc1NC(=O)C1=CSCCO1	0	-3	0	78*	16
COc1cccc(CNS(=O)(=O)c2ccc3c(c2)CC(C)N3C(=O)C2CC2)c1 (configuration not stated)	-1	3	-2	-3	0
C[C@@H]1CN([C@H](C)CO)C(=O)c2cc(NC(=O)C3CCCCC3)ccc2O[C@@H](C)CCCCO[C@H]1CN(C)C(=O)c1ccccc1	nt	nt	nt	nt	1[16.7 µM]
N#CC1c2ccccc2-c2ccccc2N1C(=O)c1ccccc1 (configuration not stated)	nt	nt	nt	nt	98*
CCOC(=O)C1CCCN1C(=O)c1ccc(OC)c(Br)c1 (configuration not stated)	2	-1	5	0	-6
CSCCC(NC(=O)c1ccco1)C(=O)NCCc1ccc(Cl)cc1 (configuration not stated)	-1	-2	0	100*	-1
COc1ccc2c(=O)c3c(=O)n(Cc4ccco4)c(-c4ccco4)nc3oc2c1	0	3	-5	-3	-5
CCNC(=O)NC(=O)C(C)OC(=O)c1ccc(SC)cc1OC (configuration not stated)	2	-5	2	-2	nt
COc1cc(CC(=O)NC2CCCc3ccccc32)cc(OC)c1OC (configuration not stated)	-2	0	-1	43*	nt
CCC(=O)Nc1ccc2c(c1)C(=O)N(C)[C@H]1CC[C@H](CC(=O)Nc3cccc(F)c3)O[C@@H]1CO2	nt	nt	nt	nt	1[16.7 µM]
O=C(NCc1cccs1)c1ccncc1	1	-2	-1	74*	-5
CCOc1ccc(NC(=O)CN(C)CC(=O)NC2CCCc3ccccc32)cc1OCC (configuration not stated)	-1	-4	0	40*	2
O=C(/C=C/c1ccco1)Nc1ccc(-c2nc3ccccc3[nH]2)cc1	0	-2	-2	-4	101*
COc1ccc(S(=O)(=O)N2CCCCCC2)cc1C(=O)OC(C)C(N)=O (configuration not stated)	2	3	0	+	-21
C[C@@H]1CN([C@H](C)CO)C(=O)Cc2cc(NC(=O)C3CC3)ccc2O[C@H]1CN(C)C(=O)Nc1cccc2ccccc12	nt	nt	nt	nt	-1[16.7 µM]
COCC#Cc1cnc2c(c1)C(=O)N([C@H](C)CO)C[C@@H](C)[C@H](CN(C)Cc1ccc(F)cc1)O2	nt	nt	nt	nt	-5[16.7 µM]
O=C(CN1CCC(n2nnc3cc(C(F)(F)F)ccc32)CC1)Nc1ccc2c(c1)OCCO2	-1	4	0	49*	-8
CCOc1ccc(NC(=O)CN(C)S(=O)(=O)c2cccs2)cc1	2	-6	-1	59*	-2
COc1ccc(S(=O)(=O)N2CCC(C(=O)N[C@H](C(=O)N3CCCC3)C(C)C)CC2)cc1	0	-1	0	94*	-5
COc1ccc(S(=O)(=O)Nc2ccc3c(c2)C(=O)N([C@H](C)CO)C[C@H](C)[C@@H](CN(C)C(=O)Nc2ccc(F)cc2)OCCCC[C@@H](C)O3)cc1	nt	nt	nt	nt	19[16.7 µM]
CC(NC(=O)COc1ccccc1)C(=O)N1CCN(c2ccc(F)cc2)CC1 (configuration not stated)	0	0	0	73*	nt
CN(C)c1ccc(N=Nc2ccc(S(N)(=O)=O)cc2)cc1	-2	3	-1	44*	-9
CN(C)C1(CNC(=O)C2CCC(=O)N(CCc3ccc(Cl)cc3)C2)CCCCC1 (configuration not stated)	0	0	88*	-5	4
